# Rows were chosen to be rich in hits. Some 1.9% of all compounds tested hit in one or more screens of this group.
# SUMO1 PPI mod: modulators of human SUMO1-mediated protein-protein interactions; AID 602429; P63165; inhibition, % at 20 µM; SUMO1 binding to a labelled peptide, TR-FRET, 1 h; 360,000 tested, 0.33% active; in the data active means inhibition above about 37%
# Target sequence (P63165 whole entry, looked up): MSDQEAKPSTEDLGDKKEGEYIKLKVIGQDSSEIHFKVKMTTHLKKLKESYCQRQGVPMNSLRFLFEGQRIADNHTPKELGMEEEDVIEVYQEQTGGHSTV
# DNMT1 inh: blocks human DNA methyltransferase DNMT1; P26358; DNMT1 molecular beacon, Hinp1I cleavage, fluorescence; inhibition (reported as % activation of signal), % at 10 µM; 360,000 tested, 0.83% active; AID 588458; in the data active means inhibition above about 50%
# Scp-1 inhibitor: Scp-1 (human) phosphatase inhibition; Q9GZU7; inhibition, % at 20 µM; 340,000 tested, 0.88% active; Recombinant Scp1, phosphopeptide, malachite green phosphate absorbance;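 active means inhibition above about 50% at 20 µM, limit read from the data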;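 further: plate controls were DMSO wells with enzyme for no effect and wells lacking enzyme for full effect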
# Target sequence (Q9GZU7 76-261 limits assumed): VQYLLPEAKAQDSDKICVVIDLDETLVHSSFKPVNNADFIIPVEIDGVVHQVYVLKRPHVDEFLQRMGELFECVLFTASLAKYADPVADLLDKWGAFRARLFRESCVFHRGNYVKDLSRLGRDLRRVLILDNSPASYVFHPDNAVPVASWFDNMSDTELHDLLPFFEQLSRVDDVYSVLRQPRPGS
#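 Test system: SCP-1 phosphatase catalytic domain, residues 76-261; measured by: colorimetric phosphate reagent with accelerator and stabiliser, absorbance at 630 nm; timing: enzyme reaction 45 min at room temperature, colour 5 min, stabilisation 30 min; also added: Phosphorylated 17-residue peptide substrate; compound dosing: one concentration, 20 µM, with 1.0% DMSO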
# STEP inh: inhibitors of human striatal-enriched phosphatase STEP | recombinant STEP, OMFP fluorogenic substrate, fluorescence | inhibition, % at 20 µM | 360,000 tested, 0.25% active | AID 588621;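 active means inhibition at 20 µM, scaled per plate between control wells, above about 37%, limit read from the data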;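 further: 0% = DMSO with enzyme and substrate and 100% = substrate only without enzyme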
#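 System: STEP (striatal-enriched tyrosine phosphatase) enzyme, cell-free; medium: Bis-Tris pH 6.0 buffer with DTT, detergent; dosing: 20 µM, 1% DMSO; times: reaction 20 min, ambient temperature; detection: fluorescence, 480/540 nm; read-out basis: normalized % inhibition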
# LMPTP inh: blocks human LMPTP phosphatase. P24666. recombinant LMPTP-A, OMFP fluorogenic substrate, fluorescence intensity. inhibition, % at 20 µM. 360,000 tested, 0.22% active. AID 651560;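 active means compounds that cut the enzyme signal by at least half of the control window in the single-dose screen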;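 further: plate controls were DMSO wells with enzyme plus substrate for no effect and substrate without enzyme for full effect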
#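 test system = LMPTP-A | amount = 0.625 nM LMPTP-A final | reagent = fluorogenic phosphatase substrate OMFP at 400 µM final | incubation = 50 min at room temperature | benchmarks = no-enzyme low control, uninhibited high control | medium = Bis-Tris pH 6.0, DTT, detergent | signal = fluorescence intensity of OMFP turnover product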
# UBC9 SUMO inh: blocks human SUMOylation mediated by UBC9 | HTRF SUMOylation assay, SAE1/SAE2 + UBC9, in vitro | inhibition, % at 35 µM | 290,000 tested, 0.36% active | AID 2006; in the data active means inhibition above about 50%, passing the limit was not always enough
# Target sequence (P63279 whole entry, looked up): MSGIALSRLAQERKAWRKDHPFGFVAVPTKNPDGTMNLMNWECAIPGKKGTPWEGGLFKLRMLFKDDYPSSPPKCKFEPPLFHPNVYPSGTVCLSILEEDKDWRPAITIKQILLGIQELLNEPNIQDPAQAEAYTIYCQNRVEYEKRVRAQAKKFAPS
# Scp1 confirm: Scp-1 (human) inhibition, single-dose confirmed; shares compounds with Scp-1 inhibitor; recombinant SCP-1 catalytic domain, phosphate release, malachite green absorbance; inhibition, % at 20 µM; 2,500 tested, 61% active; AID 540281;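 further: plate controls were DMSO with enzyme for no effect and buffer wells lacking enzyme for full effect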
# Scp-1 MG ctr: counter-screen for Scp-1 inhibitors: colorimetric interference; 2,500 tested, under 10 active; shares compounds with Scp-1 inhibitor; Colorimetric interference counterscreen, malachite green absorbance 630 nm; apparent inhibition (interference), % at 20 µM;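 further: compounds added after enzyme reaction finished so only phosphate colour detection is probed; plate controls were DMSO wells with completed Scp-1 reaction for no effect and substrate wells lacking enzyme for full effect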
# Scp-1 Tm shift: validation of human Scp-1 inhibitors by thermal shift binding; shares compounds with Scp-1 inhibitor; Recombinant SCP1, Sypro Orange thermal shift Tm; thermal shift relative to vanadate control, % at 40 µM; 1,500 tested, 25% active;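 active means substances whose mean melting-temperature shift, as a percentage of the reference inhibitor's shift, reaches about 5.3%, limit read from the data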;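 further: 0% = Tm of DMSO wells and 100% = Tm with sodium orthovanadate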
# Beacon interf DR: beacon fluorescence artifact, dose response counter-screen. shares compounds with DNMT1 inh. molecular beacon fluorescence, spectral interference counter-screen. IC50, µM. 200 tested, under 10 active. AID 602382; call rule not given here
# DNMT1 confirm: confirmation of human DNMT1 inhibitors | shares compounds with DNMT1 inh | inhibition, % at 10 µM | AID 602385 | 2,300 tested, 8% active | DNMT1 molecular beacon HinP1I cleavage, fluorescence;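 active means average inhibition of at least 30% in the single-concentration confirmation test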
# Beacon interf: shows spectral interference in the DNMT1 beacon assay. shares compounds with DNMT1 inh. DNMT1 molecular beacon spectral interference counterscreen, fluorescence 485/520. 2,300 tested, 1% active. activation (fluorescence interference), % at 10 µM. AID 602387;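 active means activation of at least 30% at 10 µM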;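 further: DNMT1 catalytic domain with a HinP1I cleavage step and a FAM/dabcyl DNA beacon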
# * = called active by the depositor; . = no result shown.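 How the source made its calls, unless noted: active means inhibition of at least 30% at 20 µM; inactive means the rest.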
SMILES,SUMO1 PPI mod,DNMT1 inh,Scp-1 inhibitor,STEP inh,LMPTP inh,UBC9 SUMO inh,Scp1 confirm,Scp-1 MG ctr,Scp-1 Tm shift,DNMT1 confirm,Beacon interf,others
Cc1nc2c(c(=O)n1CCC1=CCCCC1)c1nc3ccccc3nc1n2/N=C/c1ccco1,26,76*,58*,4,32,24,41*,-9,6.1*,1,-1,
CCc1nc2oc3ccccc3c(=O)c2c(=O)n1-c1ccc(C)cc1,11,78*,65*,5,47,4,56*,-16,4,5,1,
NS(=O)(=O)c1ccc(CNC(=O)/C=C/c2ccco2)cc1,21,90*,84*,4,6,21,70*,-5,3,9,9,
N#Cc1ncccc1CCc1cccc(Cl)c1,1,2,-20,-3,1,.,.,.,.,.,.,
N#CCc1nc2ccccc2c(=O)[nH]1,-1,0,16,3,2,-2,.,.,.,.,.,
Cc1cc(SCC(=O)NCC(c2cccs2)N2CCOCC2)c(C)cc1Br (stereo not drawn),-103,-4,-6,0,-9,.,.,.,.,.,.,
COc1ccc(-c2csc(NC(=O)CSc3nc(C)nc4sc(C(=O)O)c(C)c34)n2)cc1,22,81*,87*,0,3,48,64*,-13,10*,62*,5,Beacon interf DR=>99
COc1cccc(CN2CCC2(C)C(=O)Nc2cccc(Oc3ccccc3)c2)c1F (stereo not drawn),-2,3,.,0,3,.,.,.,.,.,.,
CCOc1ccc(NC(=O)CCc2nnc3ccc(N4CCC5(CC4)OCCO5)nn23)cc1,0,1,-6,2,0,-2,.,.,.,.,.,
O=C(CSc1nccc(=O)[nH]1)NCc1ccco1,27,77*,93*,10,1,19,69*,-3,3,3,0,
COc1ccc(S(=O)(=O)N2CCOCC2)cc1NC(=O)c1cccc(-n2cccc2)c1,23,73*,58*,0,13,.,-7,-18,.,0,-5,
CCCCN(C)c1c(C)nc2ccc(C(=O)Nc3ccc(OC)c(OC)c3)cn12,3,-3,.,-2,0,.,.,.,.,.,.,
O=C(N/N=C/c1cccn1-c1ccc(O)cc1)c1cccc2ccccc12,5,3,-9,-3,0,21,.,.,.,.,.,
COc1ccc(/C=C2\SC(=S)N(CCC(=O)Nc3cccc(C(=O)O)c3)C2=O)cc1,0,-2,61*,18,1,5,53*,-10,18*,.,.,
CCCCOC(=O)Cn1c(=O)oc2ccc(C)cc21,-1,0,-8,-2,-2,2,.,.,.,.,.,
C=C(C)C(=O)Nc1cccc(C2=NOC3(C2)C[C@@H](C(N)=O)N(C(=O)/C=C/CC)C3)c1 (stereo partly drawn),64*,109*,69*,7,0,-6,57*,-13,-29,42*,1,Beacon interf DR=>99
CCc1ccc(/C(C)=N/NC(=O)CNC(=O)/C=C/c2ccco2)cc1,108*,92*,94*,24,9,.,65*,-12,-14,69*,-6,Beacon interf DR=>99
Cc1c(NC(=O)CN2C(=O)NC(C)(c3ccccc3)C2=O)c(=O)n(-c2ccccc2)n1C (stereo not drawn),-2,0,1,2,0,-2,-16,-19,.,.,.,

# Screening data as filed in PubChem BioAssay.
